This note sets out measurements from ChEMBL document CHEMBL1138813, “Synthesis and antiviral activity of 3-formyl- and 3-cyano-2,5,6-trichloroindole nucleoside derivatives” (J Med Chem, 2004).

Structures are written as SMILES.

A short description of assay [1]: Inhibitory concentration required against herpes simplex virus type-1 (HSV-1) expressed in BSC-1 cells was determined by ELISA assay. The class given is functional, cell-based, Cercopithecidae. Summed up: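 BSC-1 cells, 10 000 per well in MEM(E) plus 10% calf serum, incubated overnight at 37 °C. Drug added in quadruplicate with HSV-1 KOS strain at 100 pfu/well, then 3 days at 37 °C. […] Acyclovir as positive control.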
A general note: In an ELISA, binding on a coated surface is turned into a signal by an enzyme label.

Assay [2] deals with HFF. In words: Inhibitory concentration required against human cytomegalovirus (HCMV) expressed in HFF cells was determined by plaque reduction assay. The assay is classed as functional, cell-based. A digest of the protocol: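 HFF cells in 24-well dishes infected with about 100 pfu/cm² of HCMV Towne strain. After adsorption, compound (10 mg/mL DMSO stock diluted in medium) added to duplicate wells at four to eight concentrations. Incubated 7–10 days at 37 °C, then fixed and crystal violet stained; plaques counted microscopically. % plaque reduction vs drug-free wells; IC50 by log-linear regression. GCV as positive control.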

The test system of assay [3] is HFF. In words: Cytotoxicity produced in stationary HFF cells was determined by microscopic inspection of uninfected cells. The class given is functional, cell-based. The settings on record: Homo sapiens. Summed up:
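Stationary HFF cells in MEM with 10% fetal bovine serum, in plaque-assay plates. Visual cytotoxicity scored microscopically in duplicate wells on cells not affected by virus, at the time of HCMV plaque enumeration (after 7–10 days at 37 °C). IC50 from linear portion of regression of % inhibition against log10 drug concentration.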

The nature of assay [4]: Cytotoxicity against KB cells was determined by crystal violet staining and spectrophotometric quantitation of dye eluted from stained cells. The assay is classed as functional, cell-based. The settings on record: Homo sapiens. Summed up: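 KB cells seeded at 3000–5000 per well, incubated overnight at 37 °C, then compound added in quadruplicate at six to eight concentrations. After 48 h at 37 °C in CO₂ (two population doublings), cells were fixed in 95% ethanol and stained with 0.1% crystal violet. Dye eluted with acidified ethanol, read at 570 nm. IC50 from linear regression of % inhibition vs log10 concentration.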

The term IC50 denotes the point on the concentration scale where inhibition reaches its midpoint.

On to `NC(=O)N/N=C/c1c(Cl)n(C2O[C@H](CO)[C@@H](O)[C@H]2O)c2cc(Cl)c(Cl)cc12` (some centres not stated), for which the IC50 in assay [1] is more than 100 µM; in assay [2], 3 µM; in assay [3] it was 100 µM; in assay [4] it was more than 100 µM.
With `COC(=O)N/N=C/c1c(Cl)n(C2O[C@H](CO)[C@@H](O)[C@H]2O)c2cc(Cl)c(Cl)cc12` (some centres not stated), the concentration for half-maximal inhibition (IC50) in assay [1] amounted to 30 µM; in assay [2] it was 1.7 µM; in assay [3], 32 µM; in assay [4], 20 µM.
The matching figures for `N/C(S)=N/N=C/c1c(Cl)n(C2O[C@H](CO)[C@@H](O)[C@H]2O)c2cc(Cl)c(Cl)cc12` (some centres not stated): more than 100 µM, 2.2 µM, 100 µM and 65 µM.
Turning to `OC[C@H]1O[C@@H](n2c(Br)nc3cc(Cl)c(Cl)cc32)C(O)[C@@H]1O` (single isomer, unassigned), the IC50 in assay [1] is 130 µM; in assay [4], more than 100 µM.
For `OC[C@H]1O[C@@H](n2c(Cl)nc3cc(Cl)c(Cl)cc32)C(O)[C@@H]1O` (single isomer, unassigned), in that order: 102 µM and 210 µM.
For the compound `OC[C@H]1OC(n2c(Cl)c(/C=N/O)c3cc(Cl)c(Cl)cc32)C(O)[C@@H]1O` (single isomer, unassigned), the IC50 came to 5 µM in assay [1], 3.9 µM in assay [2], 20 µM in assay [3] and 25 µM in assay [4].
For `CO/N=C/c1c(Cl)n(C2O[C@H](CO)[C@@H](O)C2O)c2cc(Cl)c(Cl)cc12` (single isomer, unassigned), in that order: 15 µM, 40 µM, 32 µM and 70 µM.
Consider `N#Cc1c(Cl)n(C2O[C@H](CO)[C@@H](O)C2O)c2cc(Cl)c(Cl)cc12` (single isomer, unassigned), for which the IC50 in assay [1] came to 15 µM; in assay [2], 0.55 µM; in assay [4], 65 µM.
Take `O=Cc1c(Cl)n(C2O[C@H](CO)[C@@H](O)C2O)c2cc(Cl)c(Cl)cc12` (single isomer, unassigned): the values for the IC50 in assay [1], in assay [2] and in assay [4] were 40 µM, 0.23 µM and 45 µM, respectively.
As to `NC(=O)c1c(Cl)n(C2O[C@H](CO)[C@@H](O)C2O)c2cc(Cl)c(Cl)cc12` (single isomer, unassigned), the IC50 in assay [1] is 40 µM; in assay [2] it was 2 µM; in assay [3] it was 45 µM; in assay [4] it was 45 µM.
`N/C(=N\O)c1c(Br)n(C2O[C@H](CO)[C@@H](O)C2O)c2cc(Cl)c(Cl)cc12` (single isomer, unassigned): the IC50 was more than 100 µM in assay [1], 0.41 µM in assay [2], more than 100 µM in assay [3] and 35 µM in assay [4].
As to `COC(=N)c1c(Cl)n(C2O[C@H](CO)[C@@H](O)C2O)c2cc(Cl)c(Cl)cc12` (single isomer, unassigned), the IC50 was 70 µM in assay [1], 0.36 µM in assay [2], 100 µM in assay [3] and 50 µM in assay [4].
For the compound `N/C(=N\O)c1c(Cl)n(C2O[C@H](CO)[C@@H](O)C2O)c2cc(Cl)c(Cl)cc12` (single isomer, unassigned), the IC50 in assay [1] is 70 µM; in assay [2], 0.3 µM; in assay [3], 100 µM; in assay [4] it was more than 100 µM.
As for `CC(=O)N/N=C/c1c(Cl)n(C2O[C@H](CO)[C@@H](O)C2O)c2cc(Cl)c(Cl)cc12` (single isomer, unassigned), the IC50 in assay [1] stood at 30 µM; in assay [2], 1.7 µM; in assay [3], 32 µM; in assay [4] it was 9 µM.
As to `CN(C)/N=C/c1c(Cl)n(C2O[C@H](CO)[C@@H](O)C2O)c2cc(Cl)c(Cl)cc12` (single isomer, unassigned), the IC50 stood at 15 µM in assay [1], 0.27 µM in assay [2], 32 µM in assay [3] and 70 µM in assay [4].
With `Nc1nc2c(ncn2COC(CO)CO)c(=O)[nH]1` [GANCICLOVIR], the IC50 is 3.5 µM in assay [1], more than 100 µM in assay [3] and more than 100 µM in assay [4].
